Assays:
Cholinesterase = Cholinesterase (Homo sapiens, UniProt P06276); assay: Inhibition of human Butyrylcholinesterase
Method in brief: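 Compounds in Tween 80/EtOH 3:1 were diluted in half-log steps to 0.3 nM–[…] final and preincubated with enzyme in pH 8.0 buffer for 30 min at RT. Run on four occasions. IC50 from logit activity versus log concentration.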

Acetylcholinesterase = Acetylcholinesterase (Homo sapiens, UniProt P22303); assay: Inhibition of human acetylcholinesterase from erythrocytes (RBC)
Acetylcholinesterase, sequence (P22303 whole entry): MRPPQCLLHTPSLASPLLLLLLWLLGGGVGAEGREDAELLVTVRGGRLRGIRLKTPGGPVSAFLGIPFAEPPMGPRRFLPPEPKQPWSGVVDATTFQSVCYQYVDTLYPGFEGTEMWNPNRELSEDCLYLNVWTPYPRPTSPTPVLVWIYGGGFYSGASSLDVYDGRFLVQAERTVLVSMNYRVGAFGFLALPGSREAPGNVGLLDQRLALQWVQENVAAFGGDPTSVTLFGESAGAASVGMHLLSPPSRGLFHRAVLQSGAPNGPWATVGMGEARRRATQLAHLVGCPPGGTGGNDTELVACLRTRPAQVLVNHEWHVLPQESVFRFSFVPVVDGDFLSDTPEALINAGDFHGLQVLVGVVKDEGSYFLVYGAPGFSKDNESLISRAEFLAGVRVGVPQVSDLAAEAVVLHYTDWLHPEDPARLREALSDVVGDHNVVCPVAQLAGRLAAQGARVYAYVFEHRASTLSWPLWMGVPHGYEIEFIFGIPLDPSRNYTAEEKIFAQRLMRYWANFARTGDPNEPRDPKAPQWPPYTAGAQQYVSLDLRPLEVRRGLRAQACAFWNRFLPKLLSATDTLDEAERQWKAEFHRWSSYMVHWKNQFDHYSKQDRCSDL

[1] = In vivo half life of the compound; type: ADME, organism-based

Cholinesterase, sequence (P06276 whole entry): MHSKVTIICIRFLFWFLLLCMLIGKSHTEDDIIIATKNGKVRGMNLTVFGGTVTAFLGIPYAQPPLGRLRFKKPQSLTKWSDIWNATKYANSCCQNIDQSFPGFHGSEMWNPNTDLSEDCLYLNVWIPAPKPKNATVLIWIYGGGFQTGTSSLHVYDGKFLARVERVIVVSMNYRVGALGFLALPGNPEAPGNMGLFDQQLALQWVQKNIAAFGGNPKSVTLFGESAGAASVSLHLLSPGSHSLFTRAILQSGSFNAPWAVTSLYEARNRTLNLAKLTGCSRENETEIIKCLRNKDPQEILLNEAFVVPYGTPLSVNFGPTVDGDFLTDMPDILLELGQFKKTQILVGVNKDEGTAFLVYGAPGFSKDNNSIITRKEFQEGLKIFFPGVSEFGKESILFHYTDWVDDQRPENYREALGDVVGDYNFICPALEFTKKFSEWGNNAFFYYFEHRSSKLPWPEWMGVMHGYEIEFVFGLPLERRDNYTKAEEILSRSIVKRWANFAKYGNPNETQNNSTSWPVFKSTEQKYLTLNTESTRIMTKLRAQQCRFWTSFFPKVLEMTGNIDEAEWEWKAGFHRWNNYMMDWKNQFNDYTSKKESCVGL

Row | SMILES | IC50 (Cholinesterase) | IC50 (Acetylcholinesterase) | half-life [1]
1 | CNC(=O)Oc1ccc2c(c1)[C@]1(C)CCN(C)C1N2 (stereo not given in full) | 6.8 nM | 56.7 nM | –
2 | CN1CC[C@@]2(C)c3cc(OC(=O)Nc4ccccc4)ccc3N(Cc3ccccc3)C12 (stereo not given in full) | 85.3 nM | 245 nM | –
3 | CN1CC[C@@]2(C)c3cc(OC(=O)Nc4ccccc4)ccc3N(C=O)C12 (stereo not given in full) | 1470 nM | 780 nM | –
4 | CNC(=O)Oc1ccc2c(c1)[C@@]1(C)CCN(C)C1N2Cc1ccccc1 (stereo not given in full) | 1590 nM | 2850 nM | –
5 | CN1CC[C@@]2(C)c3cc(OC(=O)Nc4ccccc4)ccc3NC12 (stereo not given in full) | 516 nM | – | –
6 | CN1CC[C@]2(C)c3cc(OC(=O)Nc4ccccc4)ccc3NC12 (stereo not given in full) | 1750 nM | 5650 nM | –
7 | CNC(=O)Oc1ccc2c(c1)[C@]1(C)CCN(C)[C@@H]1N2C [PHYSOSTIGMINE] | – | – | 1 h
8 | CN1CC[C@]2(C)c3cc(OC(=O)Nc4ccccc4)ccc3N(C)C12 (stereo not given in full) | 23500 nM | 3500 nM | –
9 | CNC(=O)Oc1ccc2c(c1)[C@]1(C)CCN(C)C1N2C=O (stereo not given in full) | 46 nM | 387 nM | –
10 | CN1CC[C@@]2(C)c3cc(OC(=O)Nc4ccccc4)ccc3N(C)C12 (stereo not given in full) | 1300 nM | 24 nM | 8 h
11 | CN1CC[C@]2(C)c3cc(OC(=O)Nc4ccccc4)ccc3N(Cc3ccccc3)C12 (stereo not given in full) | 7090 nM | 11200 nM | –
12 | CNC(=O)Oc1ccc2c(c1)[C@]1(C)CCN(C)C1N2Cc1ccccc1 (stereo not given in full) | 21.8 nM | 161 nM | –
13 | CNC(=O)Oc1ccc2c(c1)[C@@]1(C)CCN(C)C1N2 (stereo not given in full) | 1120 nM | 2190 nM | –

Reference: ChEMBL document CHEMBL1130392, “Total syntheses and anticholinesterase activities of (3aS)-N(8)-norphysostigmine, (3aS)-N(8)-norphenserine, their antipodal isomers, and other N(8)-substituted analogues” (J Med Chem, 1997)
